Tests used:
MOLT-4 = assay: Tested for cytotoxicity in Molt-4 cells by XTT assay; type: functional, cell-based; details: Homo sapiens
Procedure, shortened: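 Molt-4 cells plated at 3×10^4 cells/well with compound; on day 7 XTT conversion to formazan measured, with trypan blue microscopic examination also used; IC50 derived.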

[1] = target: Human immunodeficiency virus type 1 reverse transcriptase (Human immunodeficiency virus 1, UniProt Q72547); assay: Inhibitory concentration against HIV-1 reverse transcriptase in scintillation proximity assay
Procedure, shortened: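 Recombinant purified HIV-1 RT (2 nM) with 39 nM 50-mer RNA template annealed to biotinylated 17-mer DNA primer; 75 nM dATP, dCTP, dGTP and [3H]TTP. Buffer 50 mM Tris-HCl pH 8.0, 80 mM KCl, 10 mM MgCl2, 10 mM DTT, 0.012% CHAPS. Enzyme, template-primer and inhibitor (90 μM–0.01 nM) preincubated 15 min at 37 °C; reaction 10 min at 37 °C, EDTA stop, streptavidin scintillant beads, scintillation counting.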

[2] = system: Human immunodeficiency virus 1; assay: Anti-HIV activity against HIV-1 in Molt-4 cells using 7-day infective assay; type: functional, organism-based; details: Human immunodeficiency virus 1, MOLT-4, 168 h
Procedure, shortened: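 Molt-4 cells (3×10^4) infected with 50 tissue culture infectious doses of HIV-1; compound added day 0, cultures refed days 1 and 4 with medium containing compound at initial concentration. On day 7 cells spun down and supernatant RT quantified by microassay; IC50 from RT quantitation.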

[3] = Selectivity index is the ratio of cytotoxicity in Molt-4 cells and anti-HIV- IC50; type: functional
Procedure, shortened: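 Selectivity index = cytotoxicity IC50 (XTT, Molt-4, day 7) divided by anti-HIV IC50 (RT quantitation in supernatant 7 days after HIV-1 infection of Molt-4 cells).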

[4] = target: Human immunodeficiency virus type 1 reverse transcriptase (Human immunodeficiency virus 1, UniProt Q72547, Y181C); assay: Inhibitory concentration against HIV-1 reverse transcriptase mutant (Tyr-181 to Cys)
Procedure, shortened: (§1)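 Scintillation proximity assay for RNA-dependent DNA polymerase activity of recombinant purified RT. The template is a 50-mer RNA annealed at its 5'-end to a biotinylated 17-mer DNA primer. Buffer is 50 mM Tris-HCl pH 8.0 with 80 mM KCl, 10 mM MgCl2, 10 mM DTT and 0.012% CHAPS. Final levels are 2 nM RT, 39 nM template-primer, 75 nM each dATP/dCTP/dGTP/[3H]TTP, and inhibitor serially diluted over 90 μM–0.01 nM. RT, template-primer and inhibitor are preincubated 15 min at 37 °C. The reaction runs 10 min at 37 °C and is stopped with EDTA. Incorporated label is captured on streptavidin scintillant beads and counted to give IC50.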

[5] = target: Human immunodeficiency virus type 1 reverse transcriptase (Human immunodeficiency virus 1, UniProt Q72547, Y181L); assay: Inhibitory concentration against HIV-1 reverse transcriptase mutant (Tyr-181 to Leu); procedure, shortened: as §1

IC50 [1]	Structure (SMILES)	IC50 (MOLT-4)	also measured
> 100 µM	CC(=O)O[C@H]1c2c(c3c(c4c(-c5ccccc5)cc(=O)oc24)OC(C)(C)C=C3)O[C@H](C)[C@H]1C		
0.72 µM	CC(=O)O[C@@H]1c2c(c3c(c4c(-c5ccccc5)cc(=O)oc24)OC(C)(C)C=C3)O[C@H](C)[C@H]1C		
46 µM	C[C@@H]1[C@H](C(=O)c2ccc(Br)cc2)c2c(c3c(c4c(-c5ccccc5)cc(=O)oc24)OC(C)(C)C=C3)O[C@@H]1C		
10 µM	C[C@H]1Oc2c3c(c4c(-c5ccccc5)cc(=O)oc4c2C(=O)[C@@H]1C)OC(C)(C)C=C3	18 µM	
100 µM	C[C@@H]1C(=O)c2c(c3c(c4c(-c5ccccc5)cc(=O)oc24)OC(C)(C)C=C3)O[C@@H]1C	6.2 µM	
> 100 µM	CC1[C@H](O)c2c(c3c(c4c(-c5ccccc5)cc(=O)oc24)O[C@@H]2[C@H]3C2(C)C)O[C@@H]1C (single isomer, unassigned)		
70 µM	CC1[C@H](O)c2c(c3c(c4c(-c5ccccc5)cc(=O)oc24)O[C@H]2[C@@H]3C2(C)C)O[C@@H]1C (single isomer, unassigned)		

Further lines, the molecule ahead of its results:

Structure (SMILES)	IC50 [1]	IC50 (MOLT-4)	also measured
C[C@@H]1[C@H](O)c2c(c3c(c4c(-c5ccccc5)cc(=O)oc24)OC(C)(C)C=C3)O[C@@H]1C	30 µM	33 µM	
C[C@H]1Oc2c3c(c(/C(=C\C(=O)O)c4ccccc4)c(O)c2C(=O)[C@@H]1C)OC(C)(C)C=C3	> 100 µM		
C[C@@H]1C(=O)c2c(O)c(/C(=C\C(=O)O)c3ccccc3)c3c(c2O[C@@H]1C)C=CC(C)(C)O3	> 100 µM		
CC1=Cc2c(c3c(c4c(-c5ccccc5)cc(=O)oc24)OC(C)(C)C=C3)O[C@@H]1C	9 µM		
CC(C)=CCN1Cc2cc(Cl)cc3[nH]c(=S)n(c23)C[C@@H]1C	0.7 µM	19 µM	IC50 [2]: 0.19 µM; Selectivity index [3]: 100
C[C@H]1[C@H](O)c2c(c3c(c4c(-c5ccccc5)cc(=O)oc24)OC(C)(C)C=C3)O[C@@H]1C	0.038 µM	55 µM	IC50 [2]: 1.4 µM; IC50 [4]: 0.16 µM; IC50 [5]: 0.41 µM; Selectivity index [3]: 39
C[C@H]1[C@@H](C)Oc2c3c(c4c(-c5ccccc5)cc(=O)oc4c2[C@@H]1O)OC(C)(C)C=C3	11 µM	15 µM	
C[C@@H]1[C@@H](C)Oc2c3c(c4c(-c5ccccc5)cc(=O)oc4c2[C@@H]1O)OC(C)(C)C=C3	0.13 µM	25 µM	IC50 [2]: 1.6 µM; Selectivity index [3]: 16

— ChEMBL document CHEMBL1126563, “The inophyllums, novel inhibitors of HIV-1 reverse transcriptase isolated from the Malaysian tree, Calophyllum inophyllum Linn” (J Med Chem, 1993)
